From the EternaBench riboswitch data

Tested on: MS2 coat protein
Experiment: apparent Kd, MS2 coat protein; higher = weaker binding; RNA-MaP array
Summary of the method: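 Sequenced DNA templates on an Illumina sequencing chip were transcribed into the designed RNAs. These were incubated at room temperature in Tris-HCl pH 7.5 buffer containing KCl, MgCl2, BSA, DTT, tRNA and Tween20 with fluorescently labeled MS2 coat protein at 1.5 nM to 3 μM, with or without input ligand. Apparent Kd is the median of binding-curve fits per cluster, and designs with fewer than 10 clusters measured were excluded.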

[1] = designed as: OFF switch for flavin mononucleotide, no ligand
[2] = ligand present: flavin mononucleotide, designed as: OFF switch for flavin mononucleotide
[3] = designed as: ON switch for flavin mononucleotide, no ligand
[4] = ligand present: flavin mononucleotide, designed as: ON switch for flavin mononucleotide
[5] = designed as: ON switch for theophylline, no ligand
[6] = ligand present: theophylline, designed as: ON switch for theophylline

Row | Sequence | apparent Kd [1] | apparent Kd [2] | other results
1 | CGUAUGGGUGUCAGGAUAUGCGGGACGCUGUUACUGCAGAAGGGACAUGAGGAUCACCCAUGUAGUUCCAGACC | 0.0184 µM | 0.0333 µM | –
2 | CAACACGGAGAGAAGGAAGCUGAAACGGUGCACUUAGGAUAUCUUCCGCCAGAAAACAUGAGGAUCACCCAUGUUCAGUUAACG | – | – | apparent Kd [3]: 0.00782 µM; apparent Kd [4]: 0.00754 µM
3 | UGUCCCACGCAAGUACAUGAGGAUCACCCAUGUCUGAACCAGAGAAGGAGAGUUAUACUGGAAAUCUAGGAUAUCUGACAGACU | 0.0433 µM | 0.0505 µM | –
4 | UCGAACUAACAAGGAUAUACGCGGGUCGAAACGGUAGAAGGUGUCAACGGUAUCUCACAUGAGGAUCACCCAUGUCGGCAGGGA | 0.135 µM | 0.103 µM | –
5 | GUGACUAGCGUAAGGAUAUUCACGAGCGGCGGCUUGAAGAAGGUACAUGAGGAUCACCCAUGUAGGGUAAUCAA | 0.0416 µM | 0.0443 µM | –
6 | AAAAGGGCAGGAUAUACAUGAGGAUCACCCAUGUUAAAGCCAACAAGAAGUUCCACUGGUAGAAGGGCCAUAGA | 0.00889 µM | 0.00855 µM | –
7 | AAAAGAGAAGGAUAUACAGGAAAAGAAAAGAUAUUUCAAUAACAUGAGGAUCACCCAUGUAGAAGGACUAAUAG | 0.0118 µM | 0.00974 µM | –
8 | GCGGACGAUGAGAAGGUAGUAAGGUAGGACAUGAGGAUCACCCAUGUAUGAACUAUCCCAACAACUAAGGAUAUCAGCAACCCU | 0.00734 µM | 0.00577 µM | –
9 | AUGUUAAGACAGGAUAUCCAAGCUCUAGCGUCAGGAGAAGGGUCAACAUGAGGAUCACCCAUGUGUAGUCUUCG | 0.00748 µM | 0.0152 µM | –
10 | AGCGUGUAAGGAUAUUGAUCUCCACUUCUGUAGGUCGGUGACAAGAAGGUACAUGAGGAUCACCCAUGUCCAUG | 0.0198 µM | 0.0217 µM | –
11 | UACCGGUGACUCGAUACCAGUCCUCUAAAAUACAUGAGGAUCACCCAUGUAACCUUCCCAGACCCUUGGCAGCGACACAUGGAUA | – | – | apparent Kd [5]: 0.145 µM; apparent Kd [6]: 0.0382 µM
12 | AUGUGCAAUACGGAUACCAGCCCGUGUAGAUACAUGAGGAUCACCCAUGUCAAUGUAAAUGGCCCUUGGCAGCCGUUUGGGAGGC | – | – | apparent Kd [5]: 0.0157 µM; apparent Kd [6]: 0.0118 µM
13 | UACCUUAACACGGCCGCCACUCUCUAAUAGGAUCAUGGUACCGCACAUGAGGAUCACCCAUGUUUGAGGACCGGGUGUUAUGAAG | – | – | apparent Kd (designed as: ON switch for tryptophan, no ligand): 0.0151 µM; apparent Kd (ligand present: tryptophan, designed as: ON switch for tryptophan): 0.0287 µM
14 | UCAUUGUGAGGAUAUUGAUAGCGGACCUUGAUUCUGUACAACAAGAAGGCACAUGAGGAUCACCCAUGUCAUCA | 0.0164 µM | 0.0584 µM | –
15 | AAAUGCAUUCGAGGAUAUGUCAUGAUGUUGUAAACAGAAGGCGAGGCAUCGACAUGAGGAUCACCCAUGUGCACAGGUAAAAGU | – | – | apparent Kd [3]: 0.0376 µM; apparent Kd [4]: 0.0164 µM
16 | AAACAGGAAGGAUAUACAUGAGGAUCACCCAUGUCAAAUAAAACAAAUAAGCAAGAAUGUAGAAGGACCAAAAU | 0.0172 µM | 0.0128 µM | –
17 | AGAUCUAACGCAGGAUAUAGUGCGGGAAAACCUAAACAUGAGGAUCACCCAUGUCUGCUACAAAGCUAGAAGGGCGUUCGGGAA | – | – | apparent Kd [3]: 0.0464 µM; apparent Kd [4]: 0.0238 µM
18 | CUGUUUGGAGAGGAUAUGUCGGGAAGCUAAUCAACAGAAGGCUCAACAUGAGGAUCACCCAUGUCGGGUGCGUA | 0.0168 µM | 0.0491 µM | –
19 | CCCAUUGAGGAGGAUAUACUAUUGGAGACUCUCGUAGAAGGCCUGACAUGAGGAUCACCCAUGUACGUGAUAUC | 0.121 µM | 0.0767 µM | –
20 | AAUUCCUGUAAGAAGGGCGAUAUACAUGAGGAUCACCCAUGUCGUUGGAUUGAAGAAAAUCAGACGCAGGAUAUUAUUGGGAAC | – | – | apparent Kd [3]: 0.0943 µM; apparent Kd [4]: 0.04 µM
21 | CCGCACAUGAGGAUCACCCAUGUUCCCAGUCAACUAGGAGCCAAGGAUAUCGUUCGCGAGUGCACCGAGAAGGUGGCCCAUGAA | – | – | apparent Kd [3]: 0.193 µM; apparent Kd [4]: 0.0726 µM
22 | AGCGUGUAAGGAUAUCCAAUUGAUGGGAGCGGAUCUUCCCAGGAGAAGGUACAUGAGGAUCACCCAUGUGGCGC | 0.0372 µM | 0.035 µM | –
23 | GUUGGAUUUGUGAGGAUAUGGCCGUGACAUUUGGACCAGAAGGCACAUGAGGAUCACCCAUGUAUUGAAGAACG | 0.0233 µM | 0.0534 µM | –
